According to ChEMBL document CHEMBL2401641, “Design and synthesis of N-alkyldeoxynojirimycin derivatives with improved metabolic stability as inhibitors of BVDV and Tacaribe virus” (Bioorg Med Chem Lett, 2013):

Columns and labels:
[1] = Metabolic stability in mouse liver microsomes assessed as compound remaining at 2 uM after 60 mins in presence of NADPH; assay type: ADME, Microsome; conditions: read-out: Stability
How it was run: (§1)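 Liver microsomes at 0.5mg/ml incubated at 37°C with test compound at 2μM in the presence of 1mM NADPH. Percent of parent compound remaining measured at 60 min. Run by a contract lab.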

[2] = Metabolic stability in human liver microsomes assessed as compound remaining at 2 uM after 60 mins in presence of NADPH; assay type: ADME, Microsome; conditions: read-out: Stability; how it was run: as §1
[3] = Metabolic stability in rat liver microsomes assessed as compound remaining at 2 uM after 60 mins in presence of NADPH; assay type: ADME, Microsome; conditions: read-out: Stability; how it was run: as §1
[4] = Cytotoxicity against MDBK cells by MTT assay; assay type: cell-based, Bos taurus; conditions: cattle
Tacaribe virus = assay: Antiviral activity against Tacaribe virus infected in human Huh7.5 cells assessed as reduction in viral yield after 3 days by neutral-red staining-based microscopic analysis; assay type: functional, organism-based; conditions: Mammarenavirus tacaribeense, Huh-7, 72 h
How it was run: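 Huh7 cells infected with Tacaribe virus at MOI 0.01. Compounds were added immediately after virus incubation at 0.01 to 100 μM. Progeny titers were determined by standard virus yield reduction assay in Vero cells, and EC50 was derived.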

[5] = tested on: Bovine viral diarrhea virus 1; assay: Antiviral activity against Bovine viral diarrhea virus infected in MDBK cells assessed as reduction in viral yield after 3 days by neutral-red staining-based microscopic analysis; assay type: functional, organism-based; conditions: Bovine viral diarrhea virus isolates and strains, 72 h
How it was run: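 BVDV titers from treated infected cultures were determined by standard virus yield reduction assay in MDBK cells, and EC50 was derived.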

[6] = Cytotoxicity against human Huh7.5 cells by MTT assay; assay type: cell-based, Huh-7

| Structure (SMILES) | remaining at 1 h, 2 µM [1] [%] | remaining at 1 h, 2 µM [2] [%] | remaining at 1 h, 2 µM [3] [%] | CC50 [4] [µM] | EC50 (Tacaribe virus) [µM] | EC50 [5] [µM] | CC50 [6] [µM] |
| --- | --- | --- | --- | --- | --- | --- | --- |
| CC(C)(C)C(=O)N(CCCCCCN1C[C@H](O)[C@@H](O)[C@H](O)[C@H]1CO)c1ccc(F)cc1F | 55.3 | 36.1 | 21.6 |  |  |  |  |
| CC(C)(C)C(=O)N(CCCCCCN1C[C@H](O)[C@@H](O)[C@H](O)[C@H]1CO)C1CCCCC1 | 58.6 | 41.6 | 26.9 | > 500 |  |  |  |
| O=S(=O)(c1ccccc1)N(CCCCCCN1C[C@H](O)[C@@H](O)[C@H](O)[C@H]1CO)C1CCCCC1 | 42.8 | 13 | 3.83 | 200 | 1.6 | 0.5 | 280 |
| O=C(c1ccccc1)N(CCCCCCN1C[C@H](O)[C@@H](O)[C@H](O)[C@H]1CO)C1CCCCC1 | 97.4 | 82.6 | 77.4 | > 500 | 0.6 | 0.32 | > 500 |
| O=C(c1cc(F)c(F)cc1F)N(CCCCCCN1C[C@H](O)[C@@H](O)[C@H](O)[C@H]1CO)C1CCCCC1 |  |  |  | > 500 | 0.6 | 0.27 | > 500 |
| CS(=O)(=O)N(CCCCCCN1C[C@H](O)[C@@H](O)[C@H](O)[C@H]1CO)C1CCCCC1 | 86.9 | 95.5 | 65.7 | > 500 | 0.7 | 0.2 | > 500 |
| CC(C)(C)S(=O)(=O)N(CCCCCCN1C[C@H](O)[C@@H](O)[C@H](O)[C@H]1CO)C1CCCCC1 | 65.4 | 50.2 | 12.1 | > 500 | 0.4 | 0.31 | > 500 |
| CC(C)OP(=O)(OC(C)C)N(CCCCCCN1C[C@H](O)[C@@H](O)[C@H](O)[C@H]1CO)C1CCCCC1 |  |  |  | > 500 | 0.3 | 3.4 | 310 |
| NC(=O)N(CCCCCCN1C[C@H](O)[C@@H](O)[C@H](O)[C@H]1CO)C1CCCCC1 |  |  |  | > 500 | 100 | 14.2 | > 500 |
| CCCNC(=O)N(CCCCCCN1C[C@H](O)[C@@H](O)[C@H](O)[C@H]1CO)C1CCCCC1 |  |  |  | > 500 | 25 | 15.8 | > 500 |
| CC(C)(C)NC(=O)N(CCCCCCN1C[C@H](O)[C@@H](O)[C@H](O)[C@H]1CO)C1CCCCC1 | 87.6 | 93.6 | 92.8 | > 500 | 0.74 | 0.25 | > 500 |
| O=C1OC[C@H](c2ccccc2)N1CCCCCCN1C[C@H](O)[C@@H](O)[C@H](O)[C@H]1CO |  |  |  | > 500 |  | 0.8 |  |
| O=C1OC[C@@H](c2ccccc2)N1CCCCCCN1C[C@H](O)[C@@H](O)[C@H](O)[C@H]1CO |  |  |  | > 500 |  | 3.5 |  |
| O=c1oc2ccccc2n1CCCCCCN1C[C@H](O)[C@@H](O)[C@H](O)[C@H]1CO | 86.7 | 101 | 86.9 | > 500 | 0.4 | 0.4 | > 500 |
